Measured values as given in ChEMBL document CHEMBL1122991, “[(Aminomethyl)aryloxy]acetic acid esters. A new class of high-ceiling diuretics. 4. Substituted 6,7-dichloro-2,3-dihydrobenzofurans derived by ring annelation” (1985).
Calls of active or inactive are those of the source. The rule behind the calls is not given here.

Assays:
Rattus norvegicus [1] = species: Rattus norvegicus; experiment: Urine-to-plasma concentration ratio for inulin in rat; type: functional
Outline: (§1)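 Male adult Sprague-Dawley rats infused with Ringer's solution at 2 mL/100 g per h plus [3H]inulin (100 μCi/h). Two 30-min urine collections with midpoint blood samples form the control period. A single iv bolus of 0.1 mg/kg is given over 20–30 s, and 30 min later two more 30-min periods follow, with iv fluid replacement. Urine volume, Na+, K+ and inulin counts are measured, and GFR and fractional excretion are calculated by standard formulae. Paired t test, n = 8.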

Rattus norvegicus [2] = species: Rattus norvegicus; experiment: Urine flow rate per kidney was evaluated in rat; type: functional; outline: as §1
Rattus norvegicus [3] = species: Rattus norvegicus; experiment: Tubular fluid-to-plasma concentration ratio for inulin of early distal tubular segments in the exposed kidney; type: functional
Outline: (§2)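 Male adult Sprague-Dawley rats prepared for free-flow micropuncture, infused with Ringer's solution at 2 mL/100 g per h plus [3H]inulin (100 μCi/h). Early and late distal tubular fluid sampled from the exposed kidney during control periods and after a single iv bolus of 0.1 mg/kg given over 20–30 s. Control and treated groups compared by unpaired t test.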

Rattus norvegicus [4] = species: Rattus norvegicus; experiment: Urine flow rate of early distal tubular segments in the exposed kidney; type: functional; outline: as §2
Rattus norvegicus [5] = species: Rattus norvegicus; experiment: Fractional delivery of K+ to puncture site (percent of filtered load) of late distal tubular segments in the exposed kidney; type: functional; outline: as §2
Rattus norvegicus [6] = species: Rattus norvegicus; experiment: Glomerular filtration rate (per one kidney) per 100 g body weight of rat; type: functional; outline: as §1
Rattus norvegicus [7] = species: Rattus norvegicus; experiment: Fractional delivery of Na+ to puncture site (percent of filtered load) of late distal tubular segments in the exposed kidney; type: functional; outline: as §2
Rattus norvegicus [8] = species: Rattus norvegicus; experiment: Single nephron glomerular filtration rate of early distal tubular segments in the exposed kidney; type: functional; outline: as §2
Rattus norvegicus [9] = species: Rattus norvegicus; experiment: Fractional excretion of Na+ (percent of filtered load) in rat; type: functional; outline: as §1
[10] = Ratio of number of tubules/number of rats of late distal tubular segments in the exposed kidney; type: functional
Canis familiaris = experiment: Natriuretic potency was evaluated as oral dose required to produce an excretion of 2 mequiv of Na+/Kg of dog body weight, ED5 value based on N=2 dogs/dose; type: functional, Canis lupus familiaris
Outline: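 Conscious nonloaded female dogs dosed orally, two dogs/dose. ED5 is derived from a linear regression of Na+ excretion vs log dose.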

Rattus norvegicus [11] = species: Rattus norvegicus; experiment: Fractional delivery of Na+ to puncture site (percent of filtered load) of early distal tubular segments in the exposed kidney; type: functional; outline: as §2
Rattus norvegicus [12] = species: Rattus norvegicus; experiment: Tubular fluid-to-plasma concentration ratio for inulin of late distal tubular segments in the exposed kidney; type: functional; outline: as §2
Rattus norvegicus [13] = species: Rattus norvegicus; experiment: Fractional excretion of K+ (percent of filtered load) in rat; type: functional; outline: as §1
Rattus norvegicus [14] = species: Rattus norvegicus; experiment: Na+ concentration in plasma sample of rat; type: functional, organism-based; outline: as §1
Rattus norvegicus [15] = species: Rattus norvegicus; experiment: K+ concentration in plasma sample of rat; type: functional, organism-based; outline: as §1
Rattus norvegicus [16] = species: Rattus norvegicus; experiment: Single nephron glomerular filtration rate of late distal tubular segments in the exposed kidney; type: functional; outline: as §2
Rattus norvegicus [17] = experiment: Natriuretic potency was evaluated as oral dose required to produce an excretion of 2 mequiv of Na+/Kg of rat body weight, ED2 value based on N=4 rats/dose; type: functional
Outline: (§3)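 Oral gavage in female rats fed glucose and water overnight. DOCA 5 mg sc is given 2 h before dosing, and rats are loaded with isotonic NaCl-KCl (40:60) to 3% body weight right after dosing. Na+ excretion is collected over 4 h, four rats/dose. ED2 is taken from a linear regression of Na+ excretion vs log dose.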

Rattus norvegicus [18] = species: Rattus norvegicus; experiment: Fractional delivery of K+ to puncture site (percent of filtered load) of early distal tubular segments in the exposed kidney; type: functional; outline: as §2
Rattus norvegicus [19] = species: Rattus norvegicus; experiment: Urine flow rate of late distal tubular segments in the exposed kidney; type: functional; outline: as §2
Rattus norvegicus [20] = experiment: Natriuretic potency was evaluated as oral dose required to produce an excretion of 2 mequiv of Na+/Kg of rat body weight; type: functional; outline: as §3
Rattus norvegicus [21] = experiment: Natriuretic potency was evaluated as oral dose required to produce an excretion of 2 mequiv of Na+/Kg of rat body weight; IA means Inactive; type: functional, organism-based; outline: as §3

CCOC(=O)C1Cc2cc(C(=O)c3ccc(O)c(CN)c3)c(Cl)c(Cl)c2O1 (centres undefined)
U/P (Rattus norvegicus [1]): 19.7 | Rate (Rattus norvegicus [2]): 67.6 µL/min | TF/P (Rattus norvegicus [3]): 4.39 | Rate (Rattus norvegicus [4]): 8.2 nL/min | FD (Rattus norvegicus [5]): 23.6% | GFR (Rattus norvegicus [6]): 0.46 mL/min | FD (Rattus norvegicus [7]): 8.1% | SNGFR (Rattus norvegicus [8]): 35.7 nL/min | FE (Rattus norvegicus [9]): 6.3% | Ratio [10]: 8 | ED5 (Canis familiaris): 0.11 mg/kg | FD (Rattus norvegicus [11]): 13.6% | TF/P (Rattus norvegicus [12]): 8.48 | FE (Rattus norvegicus [13]): 54.6% | Plasma (Rattus norvegicus [14]): 144 mM | Plasma (Rattus norvegicus [15]): 3.57 mM | SNGFR (Rattus norvegicus [16]): 33.9 nL/min | ED2 (Rattus norvegicus [17]): 0.12 mg/kg | FD (Rattus norvegicus [18]): 23% | Rate (Rattus norvegicus [19]): 4.6 nL/min

NCc1cc(C(=O)c2cc3c(c(Cl)c2Cl)OC(CO)C3)ccc1O (centres undefined)
ED2 (Rattus norvegicus [20]): 0.95 mg/kg

CCOC(=O)C1Cc2cc(C(=O)c3cc(CN(C)C)c(O)c(CN(C)C)c3)c(Cl)c(Cl)c2O1 (centres undefined)
ED2 (Rattus norvegicus [20]): 1.82 mg/kg

CCOC(=O)C1Cc2cc(C(=O)c3cc(Cl)c(O)c(CN)c3)c(Cl)c(Cl)c2O1 (centres undefined)
ED2 (Rattus norvegicus [20]): 21.5 mg/kg

NS(=O)(=O)c1cc(C(=O)O)cc(N2CCCC2)c1Oc1ccccc1 [PIRETANIDE]
ED5 (Canis familiaris): 0.25 mg/kg | ED2 (Rattus norvegicus [17]): 0.89 mg/kg

NCc1cc(C(=O)c2cc3c(c(Cl)c2Cl)OC(C(=O)O)C3)ccc1O (centres undefined)
ED2 (Rattus norvegicus [21]): inactive

NCc1cc(Cc2cc3c(c(Cl)c2Cl)OC(CO)C3)ccc1O (centres undefined)
ED2 (Rattus norvegicus [20]): 10.2 mg/kg

CCOC(=O)C1Cc2cc(Cc3cc(CN)c(O)c(CN)c3)c(Cl)c(Cl)c2O1 (centres undefined)
ED2 (Rattus norvegicus [20]): 49 mg/kg

NS(=O)(=O)c1cc(C(=O)O)c(NCc2ccco2)cc1Cl [FUROSEMIDE]
ED5 (Canis familiaris): 3.5 mg/kg | ED2 (Rattus norvegicus [17]): 9.5 mg/kg

CCOC(=O)C1Cc2cc(Cc3ccc(O)c(CN)c3)c(Cl)c(Cl)c2O1 (centres undefined)
ED2 (Rattus norvegicus [20]): 8 mg/kg

CCCCNc1cc(C(=O)O)cc(S(N)(=O)=O)c1Oc1ccccc1 [BUMETANIDE]
ED5 (Canis familiaris): 0.15 mg/kg | ED2 (Rattus norvegicus [17]): 8.5 mg/kg

NCc1cc(C(=O)c2cc3c(c(Cl)c2Cl)OC(C(N)=O)C3)ccc1O (centres undefined)
ED2 (Rattus norvegicus [20]): 2.95 mg/kg
